Assay results published in ChEMBL document CHEMBL1125339, “Copyrine alkaloids: synthesis, spectroscopic characterization, and antimycotic/antimycobacterial activity of A- and B-ring-functionalized sampangines” (1992).
In brackets after ≈: the same amount, converted by molar mass.

Columns and labels:
[1] = tested on: Candida albicans; assay: In vitro antifungal activity against Candida albicans B311.; assay type: functional
Method in brief: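 Cells grown 24 h at 37 °C in Sabouraud dextrose broth, centrifuged, washed and resuspended in 0.9% saline at 10^6 CFU/mL (hemacytometer). MIC by 2-fold serial dilution in yeast nitrogen broth with a 10 μL loop inoculum. Incubation at 37 °C, read at 24 and 48 h. MIC is the lowest inhibitory concentration. Amphotericin B is the control. Replicate evaluations.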

[2] = tested on: Mycobacterium intracellulare; assay: In vitro anti-mycobacterial activity against Mycobacterium intracellular ATCC 23068.; assay type: functional
Method in brief: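 Organism grown on Lowenstein-Jensen medium for 48 h at 37 °C. Active compounds from the agar-well screen (1 mg/mL, zone >4 mm) go to 2-fold serial broth dilution in Mueller-Hinton broth. 10 μL loop inoculum per tube, 37 °C for 72 h. MIC is the lowest concentration inhibiting growth. Rifampin is the positive control. Replicate evaluations.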

[3] = tested on: Cryptococcus neoformans; assay: In vitro antifungal activity against Cryptococcus neoformans ATCC 32264.
[4] = tested on: Aspergillus fumigatus; assay: In vitro antifungal activity against Aspergillus fumigatus ATCC 26934.; assay type: functional
Method in brief: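 Inoculum is a surface-growth suspension from agar slants in sterile water. Compounds active in the agar-well diffusion screen (1 mg/mL, zone >4 mm) are tested by 2-fold serial dilution in Sabouraud dextrose broth. 10 μL loop inoculum, 30 °C, read at 48 and 72 h. MIC is the lowest growth-inhibiting concentration. Amphotericin B is the control. Replicate evaluations.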

MIC [1] [µg/mL] | MIC [2] [µg/mL] | MIC [3] [µg/mL] | MIC [4] [µg/mL] | SMILES
25 (≈ 91.5 µM) | 1.56 (≈ 5.71 µM) | 25 (≈ 91.5 µM) |  | Cc1c2c(nc3ccccc13)C(=O)c1ccccc1C2=O
 | 25 (≈ 70.4 µM) | 25 (≈ 70.4 µM) |  | CCOc1nc2c3c(nccc3c1Br)-c1ccccc1C2=O
3.12 (≈ 11.9 µM) | 3.12 (≈ 11.9 µM) | 1.56 (≈ 5.95 µM) |  | COc1cnc2c3c(nccc13)-c1ccccc1C2=O
100 (≈ 404 µM) |  | 25 (≈ 101 µM) |  | Nc1cnc2c3c(nccc13)-c1ccccc1C2=O
25 (≈ 91.5 µM) |  | 6.25 (≈ 22.9 µM) |  | [N-]=[N+]=Nc1cnc2c3c(nccc13)-c1ccccc1C2=O
3.12 (≈ 10 µM) | 3.12 (≈ 10 µM) | 0.1 (≈ 0.321 µM) | 50 (≈ 161 µM) | O=C1c2ccccc2-c2nccc3c(Br)cnc1c23
0.39 (≈ 1.58 µM) | 0.39 (≈ 1.58 µM) | 0.39 (≈ 1.58 µM) | 0.78 (≈ 3.17 µM) | Cc1cnc2c3c(nccc13)C(=O)c1ccccc1-2
1.56 (≈ 5.95 µM) | 1.56 (≈ 5.95 µM) | 0.78 (≈ 2.97 µM) | 0.78 (≈ 2.97 µM) | COc1cnc2c3c(nccc13)C(=O)c1ccccc1-2
0.39 (≈ 1.46 µM) | 3.12 (≈ 11.7 µM) | 0.1 (≈ 0.375 µM) |  | O=C1c2ccccc2-c2nccc3c(Cl)cnc1c23
100 (≈ 421 µM) | 12.5 (≈ 52.7 µM) | 3.12 (≈ 13.2 µM) |  | CCc1ccnc2c1C(=O)c1ccccc1C2=O
0.78 (≈ 0.844 µM) |  | 0.39 (≈ 0.422 µM) | 0.39 (≈ 0.422 µM) | C[C@@H]1[C@H](O)[C@@H](C)/C=C/C=C/C=C/C=C/C=C/C=C/C=C/[C@H](O[C@@H]2O[C@H](C)[C@@H](O)[C@H](N)[C@@H]2O)C[C@@H]2O[C@](O)(C[C@@H](O)C[C@@H](O)[C@H](O)CC[C@@H](O)C[C@@H](O)CC(=O)O[C@H]1C)C[C@H](O)[C@H]2C(=O)O [AMPHOTERICIN B]
0.39 (≈ 1.38 µM) | 0.39 (≈ 1.38 µM) | 1.56 (≈ 5.53 µM) | 0.39 (≈ 1.38 µM) | O=C1c2ccccc2-c2nccc3c2c1nc1ccccc13 [BENZOSAMPANGINE]
12.5 (≈ 56 µM) | 12.5 (≈ 56 µM) | 1.56 (≈ 6.99 µM) | 100 (≈ 448 µM) | Cc1ccnc2c1C(=O)c1ccccc1C2=O [CLEISTOPHOLINE]
 | 0.78 (≈ 0.948 µM) |  |  | CO[C@H]1/C=C/O[C@@]2(C)Oc3c(C)c(O)c4c(O)c(c(/C=N/N5CCN(C)CC5)c(O)c4c3C2=O)NC(=O)/C(C)=C\C=C\[C@H](C)[C@H](O)[C@@H](C)[C@@H](O)[C@@H](C)[C@H](OC(C)=O)[C@@H]1C [RIFAMPIN]

SMILES | MIC [1] [µg/mL] | MIC [2] [µg/mL] | MIC [3] [µg/mL] | MIC [4] [µg/mL]
O=C1c2ccccc2-c2nccc3ccnc1c23 [SAMPANGINE] | 1.56 (≈ 6.72 µM) | 0.78 (≈ 3.36 µM) | 0.78 (≈ 3.36 µM) | 1.56 (≈ 6.72 µM)
